Measurements reported in ChEMBL document CHEMBL3994579, “Synthesis and antibacterial activity of novel 3-O-descladinosylazithromycin derivatives” (2017).
Values after ≈ are worked out from the molar mass of the structure shown.

Columns and labels:
Assay type in all cases: functional
Staphylococcus aureus [1] = assay: Antibacterial activity against erythromycin-susceptible Staphylococcus aureus ATCC 25923 by broth microdilution method
In short: (§1)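 MICs were determined in vitro by broth microdilution following the NCCL-recommended method. Azithromycin and clarithromycin were run alongside as reference antibiotics on the same strain panel.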

Escherichia coli = assay: Antibacterial activity against penicillin-susceptible Escherichia coli ATCC 25922 by broth microdilution method; in short: as §1
Streptococcus pyogenes [2] = assay: Antibacterial activity against erythromycin-susceptible Streptococcus pyogenes clinical isolate by broth microdilution method; in short: as §1
Pseudomonas aeruginosa = assay: Antibacterial activity against penicillin-susceptible Pseudomonas aeruginosa ATCC 27853 by broth microdilution method; in short: as §1
Bacillus subtilis = assay: Antibacterial activity against erythromycin/penicillin-susceptible Bacillus subtilis ATCC 9372 by broth microdilution method; in short: as §1
[3] = system: Staphylococcus epidermidis; assay: Antibacterial activity against penicillin-resistant Staphylococcus epidermidis clinical isolate by broth microdilution method
In short: (§2)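 Broth microdilution per NCCL recommendation, read as minimal inhibitory concentration, run alongside azithromycin and clarithromycin references. Strains: S. pneumoniae B1 (erythromycin-resistant, ermB), A22072 (erythromycin-resistant, mefA), AB11 (erythromycin-resistant, erm and mef); S. aureus ATCC29213 ([…]); S. epidermidis clinical isolate (penicillin-resistant, not characterized).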

Staphylococcus aureus [4] = assay: Antibacterial activity against […] Staphylococcus aureus ATCC 29213 by broth microdilution method; in short: as §2
Streptococcus pneumoniae [5] = assay: Antibacterial activity against erythromycin-resistant Streptococcus pneumoniae B1 expressing ermB gene by broth microdilution method; in short: as §2
Streptococcus pneumoniae [6] = assay: Antibacterial activity against erythromycin-resistant Streptococcus pneumoniae A22072 expressing mefA gene by broth microdilution method; in short: as §2
Streptococcus pneumoniae [7] = assay: Antibacterial activity against erythromycin-resistant Streptococcus pneumoniae AB11 expressing ermB/mefA genes by broth microdilution method; in short: as §2
Streptococcus pyogenes [8] = assay: Antibacterial activity against erythromycin-resistant Streptococcus pyogenes R1 clinical isolate by broth microdilution method

| Compound | MIC (Staphylococcus aureus [1]) [mg/L] | MIC (Escherichia coli) [mg/L] | MIC (Streptococcus pyogenes [2]) [mg/L] | MIC (Pseudomonas aeruginosa) [mg/L] | MIC (Bacillus subtilis) [mg/L] | MIC [3] [mg/L] | MIC (Staphylococcus aureus [4]) [mg/L] | MIC (Streptococcus pneumoniae [5]) [mg/L] | MIC (Streptococcus pneumoniae [6]) [mg/L] | MIC (Streptococcus pneumoniae [7]) [mg/L] | MIC (Streptococcus pyogenes [8]) [mg/L] |
| --- | --- | --- | --- | --- | --- | --- | --- | --- | --- | --- | --- |
| CC[C@H]1OC(=O)[C@H](C)[C@@H](O)[C@H](C)[C@@H](O[C@@H]2O[C@H](C)C[C@H](N(C)C)[C@H]2OC(=O)Nc2ccc(F)cc2)[C@](C)(O)C[C@@H](C)CN(C)[C@H](C)[C@H]2OC(=O)O[C@@]21C | 16 (≈ 21.2 µM) | 128 (≈ 170 µM) | 1 (≈ 1.33 µM) | 128 (≈ 170 µM) | 64 (≈ 84.9 µM) | 64 (≈ 84.9 µM) | 128 (≈ 170 µM) | 64 (≈ 84.9 µM) | 4 (≈ 5.31 µM) | 8 (≈ 10.6 µM) | 64 (≈ 84.9 µM) |
| CC[C@H]1OC(=O)[C@H](C)[C@@H](O)[C@H](C)[C@@H](O[C@@H]2O[C@H](C)C[C@H](N(C)C)[C@H]2OC(=O)n2ccnc2)[C@](C)(O)C[C@@H](C)CN(C)[C@H](C)[C@H]2OC(=O)O[C@@]21C | 64 (≈ 90 µM) | 64 (≈ 90 µM) | 8 (≈ 11.3 µM) | 64 (≈ 90 µM) | 128 (≈ 180 µM) | 32 (≈ 45 µM) | 128 (≈ 180 µM) | 256 (≈ 360 µM) | 128 (≈ 180 µM) | 32 (≈ 45 µM) | 256 (≈ 360 µM) |
| CC[C@H]1OC(=O)[C@H](C)[C@@H](OC(=O)n2ccnc2)[C@H](C)[C@@H](O[C@@H]2O[C@H](C)C[C@H](N(C)C)[C@H]2OC(C)=O)[C@](C)(O)C[C@@H](C)CN(C)[C@H](C)[C@H]2OC(=O)O[C@@]21C | 128 (≈ 170 µM) | 32 (≈ 42.5 µM) | 8 (≈ 10.6 µM) | 128 (≈ 170 µM) | 128 (≈ 170 µM) | 128 (≈ 170 µM) | 128 (≈ 170 µM) | 256 (≈ 340 µM) | 16 (≈ 21.3 µM) | 256 (≈ 340 µM) | 56 (≈ 74.4 µM) |
| CCCCCCNC(=O)O[C@@H]1[C@@H](C)N(C)C[C@H](C)C[C@@](C)(O)[C@H](O[C@@H]2O[C@H](C)C[C@H](N(C)C)[C@H]2O)[C@@H](C)[C@H](OC(=O)Nc2ccccc2)[C@@H](C)C(=O)O[C@H](CC)[C@@]1(C)O | 16 (≈ 19.1 µM) | 64 (≈ 76.5 µM) | 1 (≈ 1.19 µM) | 64 (≈ 76.5 µM) | 4 (≈ 4.78 µM) | – | – | – | – | – | – |
| CC[C@H]1OC(=O)[C@H](C)[C@@H](OC(=O)N(C)c2ccccc2)[C@H](C)[C@@H](O[C@@H]2O[C@H](C)C[C@H](N(C)C)[C@H]2O)[C@](C)(O)C[C@@H](C)CN(C)[C@H](C)[C@H]2OC(=O)O[C@@]21C | 4 (≈ 5.33 µM) | 64 (≈ 85.3 µM) | 0.125 (≈ 0.167 µM) | 64 (≈ 85.3 µM) | 4 (≈ 5.33 µM) | 8 (≈ 10.7 µM) | 64 (≈ 85.3 µM) | 64 (≈ 85.3 µM) | 2 (≈ 2.67 µM) | 4 (≈ 5.33 µM) | 64 (≈ 85.3 µM) |
| CC[C@H]1OC(=O)[C@H](C)[C@@H](O[C@H]2C[C@@](C)(OC)[C@@H](O)[C@H](C)O2)[C@H](C)[C@@H](O[C@@H]2O[C@H](C)C[C@H](N(C)C)[C@H]2O)[C@](C)(O)C[C@@H](C)CN(C)[C@H](C)[C@@H](O)[C@]1(C)O [AZITHROMYCIN] | 0.25 (≈ 0.334 µM) | 64 (≈ 85.4 µM) | 0.03 (≈ 0.0401 µM) | 32 (≈ 42.7 µM) | 1 (≈ 1.34 µM) | 0.25 (≈ 0.334 µM) | 4 (≈ 5.34 µM) | 256 (≈ 342 µM) | 4 (≈ 5.34 µM) | 256 (≈ 342 µM) | 256 (≈ 342 µM) |
| CCCCc1ccc(NC(=O)O[C@H]2[C@H](O[C@@H]3[C@@H](C)[C@H](O)[C@@H](C)C(=O)O[C@H](CC)[C@@]4(C)OC(=O)O[C@@H]4[C@@H](C)N(C)C[C@H](C)C[C@@]3(C)O)O[C@H](C)C[C@@H]2N(C)C)cc1 | 32 (≈ 40.4 µM) | 128 (≈ 162 µM) | 8 (≈ 10.1 µM) | 128 (≈ 162 µM) | 128 (≈ 162 µM) | 64 (≈ 80.8 µM) | 128 (≈ 162 µM) | 256 (≈ 323 µM) | 64 (≈ 80.8 µM) | 32 (≈ 40.4 µM) | 64 (≈ 80.8 µM) |
| CC[C@H]1OC(=O)[C@H](C)[C@@H](OC(=O)Nc2cccc(OC)c2)[C@H](C)[C@@H](O[C@@H]2O[C@H](C)C[C@H](N(C)C)[C@H]2OC(C)=O)[C@](C)(O)C[C@@H](C)CN(C)[C@H](C)[C@H]2OC(=O)O[C@@]21C | 32 (≈ 39.6 µM) | 64 (≈ 79.2 µM) | 2 (≈ 2.48 µM) | 64 (≈ 79.2 µM) | 16 (≈ 19.8 µM) | 32 (≈ 39.6 µM) | 64 (≈ 79.2 µM) | 128 (≈ 158 µM) | 16 (≈ 19.8 µM) | 32 (≈ 39.6 µM) | 128 (≈ 158 µM) |
| CC[C@H]1OC(=O)[C@H](C)[C@@H](OC(=O)Nc2cccc(C)c2)[C@H](C)[C@@H](O[C@@H]2O[C@H](C)C[C@H](N(C)C)[C@H]2O)[C@](C)(O)C[C@@H](C)CN(C)[C@H](C)[C@H]2OC(=O)O[C@@]21C | 2 (≈ 2.67 µM) | 64 (≈ 85.3 µM) | 1 (≈ 1.33 µM) | 64 (≈ 85.3 µM) | 8 (≈ 10.7 µM) | 4 (≈ 5.33 µM) | 64 (≈ 85.3 µM) | 64 (≈ 85.3 µM) | 8 (≈ 10.7 µM) | 16 (≈ 21.3 µM) | 32 (≈ 42.7 µM) |
| CC[C@H]1OC(=O)[C@H](C)[C@@H](OC(=O)Nc2ccccc2)[C@H](C)[C@@H](O[C@@H]2O[C@H](C)C[C@H](N(C)C)[C@H]2OC(C)=O)[C@](C)(O)C[C@@H](C)CN(C)[C@H](C)[C@H]2OC(=O)O[C@@]21C | 32 (≈ 41.1 µM) | 32 (≈ 41.1 µM) | 0.25 (≈ 0.321 µM) | 64 (≈ 82.3 µM) | 32 (≈ 41.1 µM) | 16 (≈ 20.6 µM) | 128 (≈ 165 µM) | 128 (≈ 165 µM) | 4 (≈ 5.14 µM) | 64 (≈ 82.3 µM) | 128 (≈ 165 µM) |
| CC[C@H]1OC(=O)[C@H](C)[C@@H](OC(=O)NCc2ccccc2)[C@H](C)[C@@H](O[C@@H]2O[C@H](C)C[C@H](N(C)C)[C@H]2OC(C)=O)[C@](C)(O)C[C@@H](C)CN(C)[C@H](C)[C@H]2OC(=O)O[C@@]21C | 64 (≈ 80.8 µM) | 128 (≈ 162 µM) | 8 (≈ 10.1 µM) | 128 (≈ 162 µM) | 64 (≈ 80.8 µM) | 64 (≈ 80.8 µM) | 64 (≈ 80.8 µM) | 128 (≈ 162 µM) | 32 (≈ 40.4 µM) | 64 (≈ 80.8 µM) | 128 (≈ 162 µM) |
| CC[C@H]1OC(=O)[C@H](C)[C@@H](O[C@H]2C[C@@](C)(OC)[C@@H](O)[C@H](C)O2)[C@H](C)[C@@H](O[C@@H]2O[C@H](C)C[C@H](N(C)C)[C@H]2O)[C@](C)(OC)C[C@@H](C)C(=O)[C@H](C)[C@@H](O)[C@]1(C)O [CLARITHROMYCIN] | 0.25 (≈ 0.334 µM) | 32 (≈ 42.8 µM) | 0.03 (≈ 0.0401 µM) | 64 (≈ 85.6 µM) | 0.25 (≈ 0.334 µM) | 0.25 (≈ 0.334 µM) | 32 (≈ 42.8 µM) | 256 (≈ 342 µM) | 2 (≈ 2.67 µM) | 128 (≈ 171 µM) | 256 (≈ 342 µM) |
| CC[C@H]1OC(=O)[C@H](C)[C@@H](OC(=O)Nc2ccc(C(F)(F)F)cc2)[C@H](C)[C@@H](O[C@@H]2O[C@H](C)C[C@H](N(C)C)[C@H]2O)[C@](C)(O)C[C@@H](C)CN(C)[C@H](C)[C@H]2OC(=O)O[C@@]21C | 16 (≈ 19.9 µM) | 128 (≈ 159 µM) | 1 (≈ 1.24 µM) | 128 (≈ 159 µM) | 32 (≈ 39.8 µM) | 0.25 (≈ 0.311 µM) | 128 (≈ 159 µM) | 32 (≈ 39.8 µM) | 4 (≈ 4.98 µM) | 4 (≈ 4.98 µM) | 64 (≈ 79.6 µM) |
| CC[C@H]1OC(=O)[C@H](C)[C@@H](OC(=O)N(C)c2ccccc2)[C@H](C)[C@@H](O[C@@H]2O[C@H](C)C[C@H](N(C)C)[C@H]2OC(C)=O)[C@](C)(O)C[C@@H](C)CN(C)[C@H](C)[C@H]2OC(=O)O[C@@]21C | – | – | – | – | – | 128 (≈ 162 µM) | – | – | – | – | – |
